Target: T1, P450BM3 variant V-H10(R47C,A87I) (Priestia megaterium, UniProt P14779, A181T/A185V/A198V/A291V/E253G/F206C/F88I/H237Q/L354V/P143S/R256S/R48C/S227R/T176I/V79N)
T1 sequence (P14779 1-1049 R48C/V79N/F88I/P143S/T176I/A181T/A185V/A198V/F206C/S227R/H237Q/E253G/R256S/A291V/L354V): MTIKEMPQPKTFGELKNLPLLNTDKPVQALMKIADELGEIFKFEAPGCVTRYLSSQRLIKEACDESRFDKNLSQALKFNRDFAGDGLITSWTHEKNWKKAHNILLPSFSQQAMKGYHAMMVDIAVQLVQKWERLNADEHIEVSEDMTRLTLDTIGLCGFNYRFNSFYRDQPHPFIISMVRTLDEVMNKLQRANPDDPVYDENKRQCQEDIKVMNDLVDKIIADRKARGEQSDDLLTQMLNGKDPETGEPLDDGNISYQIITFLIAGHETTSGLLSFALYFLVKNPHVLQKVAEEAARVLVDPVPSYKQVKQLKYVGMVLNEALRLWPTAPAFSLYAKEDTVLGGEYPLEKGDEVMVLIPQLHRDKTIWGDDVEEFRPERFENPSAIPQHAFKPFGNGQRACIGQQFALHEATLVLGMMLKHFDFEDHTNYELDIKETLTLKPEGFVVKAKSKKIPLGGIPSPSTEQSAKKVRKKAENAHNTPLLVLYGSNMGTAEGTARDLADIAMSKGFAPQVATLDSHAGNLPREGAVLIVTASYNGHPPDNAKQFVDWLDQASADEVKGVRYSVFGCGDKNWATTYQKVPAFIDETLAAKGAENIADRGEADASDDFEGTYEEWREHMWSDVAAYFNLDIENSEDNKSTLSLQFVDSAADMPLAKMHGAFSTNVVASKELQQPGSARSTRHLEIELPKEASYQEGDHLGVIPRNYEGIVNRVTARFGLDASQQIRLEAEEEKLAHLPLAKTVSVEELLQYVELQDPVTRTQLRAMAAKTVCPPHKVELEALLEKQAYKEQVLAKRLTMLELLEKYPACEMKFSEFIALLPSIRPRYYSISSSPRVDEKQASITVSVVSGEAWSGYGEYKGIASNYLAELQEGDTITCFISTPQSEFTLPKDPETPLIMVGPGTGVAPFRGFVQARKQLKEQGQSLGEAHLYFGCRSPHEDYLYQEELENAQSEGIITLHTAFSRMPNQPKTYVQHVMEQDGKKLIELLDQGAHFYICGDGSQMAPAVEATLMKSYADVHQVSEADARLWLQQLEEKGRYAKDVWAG
Assay: Heme spin shift binding of MCL to P450 variant V-H10
Set-up: species or system Bacillus megaterium
Procedure, shortened: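 Purified P450 (3 μM) in 50 mM or 1 M potassium phosphate, pH 8.0, titrated with test compound (5–2000 μM) from a 50 mM ethanol stock. Difference spectra (350–500 nm) were recorded at each step. Absorbance change at 390/420 nm (high/low spin) was fitted to a 1:1 binding model for KD. At least triplicate, room temperature.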

Question: How did the Kd (50 mM KPi pH 8.0, room temperature) turn out when C=C1C(=O)O[C@H]2[C@H]1CCC(C)=C1CC[C@@](C)(O)[C@@H]12 [MCL, micheliolide] was run?
Answer: 365 ± 53 µM

Question: And the Kd (1 M KPi buffer (pH 8.0))?
Answer: 128 µM

— PMC8161485 (ACS Central Science, 2021)
